As a reminder, the IC50 is the concentration that inhibits the measured activity by half. A low value points to greater potency in that assay.

Calls of active or inactive are those of the source. The rule behind the calls is not given here.

34 compounds from ChEMBL document CHEMBL1158503, “Design and preliminary structure-activity relationship of redox-silent semisynthetic tocotrienol analogues as inhibitors for breast cancer proliferation and invasion” (Bioorg Med Chem, 2010) can be followed below.

The test system of one assay is MCF7. As to the kind of experiment: Antiproliferative activity against human MCF7 cells after 96 hrs by MTT assay. It counts as functional, cell-based. As to conditions: MCF7, 96 h. The procedure, abridged: (§1)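 Cells were grown in RPMI with 10% FBS, 2 mmol/L glutamine and penicillin/streptomycin at 37 °C, 5% CO2. They were seeded at 8 × 10^3 cells/well and left to attach for 24 h. Medium was then changed to serum-free RPMI containing compound at 20, 10, 5 or 2 µM for 96 h. MTT was added for 4 h, then solubilized, and A570 read. Cell number came from a hemocytometer standard curve. IC50 was taken by nonlinear regression of log concentration vs cells/well.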
For orientation: Tetrazolium dyes change colour on reduction, which living cells bring about.

Assay [1] relates to MDA-MB-231. As to the kind of experiment: Antiinvasive activity in human MDA-MB-231 assessed as cell migration at 5 uM after 24 hrs by BME cell invasion assay. It counts as functional, cell-based. Put shortly: (§2)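 Cultrex 96-well BME invasion kit (Boyden-type, 8 µm PET membrane), BME 1X coat set overnight at 37 °C. 50,000 MDA-MB-231 cells in serum-free RPMI put in the top chamber with compound at 5 µM. The lower chamber held RPMI with 10% FBS, fibronectin and 10 nM fMLP as chemoattractants. Migration ran 24 h at 37 °C. Invaded cells were loaded with calcein-AM for 1 h and read by fluorescence (ex 485/em 520 nm).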

Assay [2] relates to MDA-MB-231. Nature of the assay: Antiproliferative activity against human MDA-MB-231 cells after 96 hrs by MTT assay. The following applies: MDA-MB-231, 96 h. It is filed as functional, cell-based. The procedure, abridged:
as §1

In assay [3] the test system is MDA-MB-231. As to the kind of experiment: Antiinvasive activity in human MDA-MB-231 at 5 uM after 24 hrs by BME cell invasion assay. It counts as functional, cell-based. Put shortly: as §2
Assay [4] in a line: Antiproliferative activity against mouse +SA cells after 4 days by MTT assay. The following applies: +SA cell, 96 h. It counts as functional, cell-based. Put shortly: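 +SA mouse mammary epithelial cells were kept in serum-free medium with 10 ng/mL EGF and 10 µg/mL insulin as mitogens. They were plated at 5 × 10^4 cells/well, 6 wells/group, and fed compound at 0.01–1000 µM. Viable cell number was measured by MTT after 4 days of culture.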

The nature of assay [5]: Ratio of IC50 for gamma-tocotrienol to IC50 for drug against mouse +SA cells after 4 days by MTT assay. It is filed as functional, +SA cell.
Assay [6] in a line: Inhibition of EGF-dependent mouse +SA cells growth. It counts as functional, +SA cell.

The compound `CC(C)=CCC/C(C)=C/CC/C(C)=C/CC[C@]1(C)CCc2cc(OC(=O)NC(=O)Oc3ccccc3)cc(C)c2O1` displayed an IC50 in the assay with MCF7 of 5.6 µM.
With `CC(C)=CCC/C(C)=C/CC/C(C)=C/CC[C@]1(C)CCc2c(C)c(OC(=O)NCc3ccccc3)c(C)c(C)c2O1`, the values for the IC50 in the assay on MCF7 and in the assay with MDA-MB-231 [2] were > 20 µM and 7.2 µM, respectively. Besides, in the assay with MDA-MB-231 [1], the Activity came out at 8%.
On to `CC(C)=CCC/C(C)=C/CC/C(C)=C/CC[C@]1(C)CCc2cc(OC/C=C(\C)CC/C=C(\C)CCC=C(C)C)c(C)c(C)c2O1`, for which, in the assay on MDA-MB-231 [3], the outcome was inactive.
Consider `CC(C)=CCC/C(C)=C/CC/C(C)=C/CC[C@]1(C)CCc2cc(OC(=O)Nc3ccccc3)cc(C)c2O1`, for which the IC50 was > 20 µM in the assay with MCF7 and > 10 µM in the assay with MDA-MB-231 [2].
For `CC(C)=CCC/C(C)=C/CC/C(C)=C/CC[C@]1(C)CCc2cc(OC(=O)NS(=O)(=O)c3ccccc3)cc(C)c2O1`, in that order: 6.1 µM and > 10 µM.
For `CC(C)=CCC/C(C)=C/CC/C(C)=C/CC[C@]1(C)CCc2cc(OC(=O)NC(=O)Oc3ccccc3)c(C)c(C)c2O1`, in the assay with MCF7, the half-maximal inhibitory concentration (IC50) was > 20 µM.
On to `CC(C)=CCC/C(C)=C/CC/C(C)=C/CC[C@]1(C)CCc2cc(OC(=O)NS(=O)(=O)c3ccc(C)cc3)c(C)c(C)c2O1`, for which the half-maximal inhibitory concentration (IC50) was 2.4 µM with MCF7, 2 µM in assay [4] and > 10 µM in the assay on MDA-MB-231 [2]. In addition, the “Ratio IC50” value in assay [5] came to 2.
`CC(C)=CCCOc1cc2c(c(C)c1C)O[C@](C)(CC/C=C(\C)CC/C=C(\C)CCC=C(C)C)CC2`: in the assay with MDA-MB-231 [3], the result was inactive.
On the same count and under the same terms, then `CC(C)=CCC/C(C)=C/CC/C(C)=C/CC[C@]1(C)CCc2cc(OCCC(C)C)c(C)c(C)c2O1`, with “inactive”.
In the case of `Cc1c(C)c2c(c(C)c1OC(=O)[C@@H](N)CCCCN)CC[C@@](C)(CCCC(C)CCCC(C)CCCC(C)C)O2` (some centres undefined), half-maximal inhibition with MCF7 (IC50) required 12 µM.
In the case of `COc1cccc(COc2cc3c(c(C)c2C)O[C@](C)(CC/C=C(\C)CC/C=C(\C)CCC=C(C)C)CC3)c1`, the outcome with MDA-MB-231 [3] was inactive.
Consider `CC(C)=CCC/C(C)=C/CC/C(C)=C/CC[C@]1(C)CCc2cc(OC(=O)Nc3ccccc3)c(C)c(C)c2O1`, for which the results for the IC50 with MCF7 and in the assay on MDA-MB-231 [2] were > 20 µM and > 10 µM, respectively.
For `CC(C)=CCC/C(C)=C/CC/C(C)=C/CC[C@]1(C)CCc2cc(OC(=O)NS(=O)(=O)c3ccccc3)c(C)c(C)c2O1`, in that order: > 20 µM and > 10 µM.
On the same counts, the results for `CC(C)=CCC/C(C)=C/CC/C(C)=C/CC[C@]1(C)CCc2c(C)c(OC(=O)NS(=O)(=O)c3ccc(Cl)cc3)c(C)c(C)c2O1` are 5.1 µM and > 10 µM.
For `CC(C)=CCC/C(C)=C/CC/C(C)=C/CC[C@]1(C)CCc2c(C)c(OC(=O)NS(=O)(=O)c3ccccc3)c(C)c(C)c2O1`, in that order: 4.5 µM and > 10 µM.
In the case of `CC(C)=CCC/C(C)=C/CC/C(C)=C/CC[C@]1(C)CCc2cc(OC(=O)NS(=O)(=O)c3ccc(C)cc3)cc(C)c2O1`, the IC50 is > 20 µM in the assay with MCF7 and 6.6 µM in the assay with MDA-MB-231 [2]. Further, the outcome in the assay with MDA-MB-231 [3] was Active.
Regarding `CC(C)=CCC/C(C)=C/CC/C(C)=C/CC[C@]1(C)CCc2c(C)c(OC(=O)NC(=O)Oc3ccccc3)c(C)c(C)c2O1`, the IC50 in the assay on MCF7 is > 20 µM; in the assay with MDA-MB-231 [2] it was > 10 µM.
Regarding `CC(C)=CCC/C(C)=C/CC/C(C)=C/CC[C@]1(C)CCc2cc(O)c(C)c(C)c2O1` [GAMMA-TOCOTRIENOL], the half-inhibitory concentration (IC50) is 11.4 µM in the assay on MCF7 and > 10 µM in the assay on MDA-MB-231 [2]. Also, the “inhibition (INH)” value in assay [6] is recorded as 50%.
For `CC(C)=CCC/C(C)=C/CC/C(C)=C/CC[C@]1(C)CCc2c(C)c(OC(=O)NS(=O)(=O)c3ccc(C)cc3)c(C)c(C)c2O1`, the IC50 in the assay with MCF7 was 6.1 µM; in the assay with MDA-MB-231 [2], > 10 µM.
For `CC(C)=CCC/C(C)=C/CC/C(C)=C/CC[C@]1(C)CCc2cc(OC(=O)NS(=O)(=O)c3ccc(Cl)cc3)cc(C)c2O1`, in that order: > 20 µM and > 10 µM.
Take `CC(C)=CCC/C(C)=C/CC/C(C)=C/CC[C@]1(C)CCc2cc(OC(=O)NCc3ccccc3)c(C)c(C)c2O1`: the IC50 was > 20 µM in the assay with MCF7 and > 10 µM in the assay with MDA-MB-231 [2]. Further, the result in the assay on MDA-MB-231 [3] was Active.
As for `CC(C)=CCC/C(C)=C/CC/C(C)=C/CC[C@]1(C)CCc2cc(OC/C=C(\C)CC/C=C(\C)CCC=C(C)C)cc(C)c2O1`, in the assay with MDA-MB-231 [3], the outcome was inactive.
Regarding `Cc1c(C)c2c(c(C)c1OC(=O)CCC(=O)O)CC[C@@](C)(CCCC(C)CCCC(C)CCCC(C)C)O2` (some centres undefined), in the assay with MCF7, the IC50 is > 368 µM.
`CC(C)=CCC/C(C)=C/CC/C(C)=C/CC[C@]1(C)CCc2c(C)c(OC(=O)Nc3ccccc3)c(C)c(C)c2O1`: the IC50 is > 20 µM with MCF7 and > 10 µM with MDA-MB-231 [2].
In the assay with MCF7, `Cc1cc(C)c2c(c1C)O[C@](C)(CCCC(C)CCCC(C)CCCC(C)C)CC2` (some centres undefined) returned a half-inhibitory concentration (IC50) of 329 µM.
As to `COc1cccc(COc2c(C)c(C)c3c(c2C)CC[C@@](C)(CC/C=C(\C)CC/C=C(\C)CCC=C(C)C)O3)c1`, the outcome with MDA-MB-231 [3] was inactive.
On the same count and under the same terms, the same measure for `COc1cc2c(c(C)c1C)O[C@](C)(CC/C=C(\C)CC/C=C(\C)CCC=C(C)C)CC2`: “inactive”; for `CC(C)=CCC/C(C)=C/CC/C(C)=C/CC[C@]1(C)CCc2c(C)c(OC/C=C(\C)CC/C=C(\C)CCC=C(C)C)c(C)c(C)c2O1`: “inactive”.
In the case of `CC(C)=CCC/C(C)=C/CC/C(C)=C/CC[C@]1(C)CCc2cc(OC(=O)NCc3ccccc3)cc(C)c2O1`, the half-maximal inhibitory concentration (IC50) was > 20 µM in the assay on MCF7 and > 10 µM in the assay with MDA-MB-231 [2].
As for `COc1cc(COc2cc3c(c(C)c2C)O[C@](C)(CC/C=C(\C)CC/C=C(\C)CCC=C(C)C)CC3)cc(OC)c1`, in the assay with MDA-MB-231 [3], the outcome was inactive.
For the compound `COc1cc(COc2c(C)c(C)c3c(c2C)CC[C@@](C)(CC/C=C(\C)CC/C=C(\C)CCC=C(C)C)O3)cc(OC)c1`, the outcome in the assay on MDA-MB-231 [3] was inactive.
With `CC(C)=CCC/C(C)=C/CC/C(C)=C/CC[C@]1(C)CCc2c(C)c(O)c(C)c(C)c2O1` [ALPHA-TOCOTRIENOL], the results for the half-inhibitory concentration (IC50) in the assay on MCF7 and with MDA-MB-231 [2] were > 20 µM and > 10 µM, respectively.
For `CC(C)=CCC/C(C)=C/CC/C(C)=C/CC[C@]1(C)CCc2cc(O)cc(C)c2O1` [DELTA-TOCOTRIENOL], in that order: 15.5 µM and > 10 µM.
On the same counts, the results for `CC(C)=CCC/C(C)=C/CC/C(C)=C/CC[C@]1(C)CCc2cc(OC(=O)NS(=O)(=O)c3ccc(Cl)cc3)c(C)c(C)c2O1` are > 20 µM and > 10 µM.
